The record followed here is ChEMBL document CHEMBL4811241, “Revisiting Pyrazolo[3,4-d]pyrimidine Nucleosides as Anti-Trypanosoma cruzi and Antileishmanial Agents” (J Med Chem, 2021).

Molecules are shown by their SMILES. The source made the active and inactive calls. No cut-off for these calls is given here.

In series [1] the test system is Trypanosoma cruzi. Kind of series: Antitrypanosomal activity against Trypanosoma cruzi strain Y bloodstream trypomastigotes infected in Swiss Webster mouse assessed as reduction in parasitemia at 100 mg/kg, po qd for 5 days treatment started at 6 days post-infection and measured at 8 days post-infection by light microscopic analysis. The class given is functional, organism-based. The note with it: time 2.0 day. The method, boiled down: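 Male Swiss Webster mice, 18–20 g, six per group; only mice with detectable parasitemia treated. Oral gavage for 5 consecutive days (6–10 dpi); test compound given b.i.d. in 10% Tween 80, benznidazole once daily, formulations freshly prepared. Parasitemia counted by light microscopy in 5 μL blood; mortality checked daily to 34 dpi.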

Series [2] in a line: Toxicity in Swiss webster mouse infected with Trypanosoma cruzi Y trypomastigotes assessed as animal survival at 10 mg/kg, po qd for 5 days treatment started at 6 days post-infection and measured at 34 days post-infection. The class given is organism-based. The note with it: in vivo, 696 h, time 29 day. In short, it runs like this: (§1)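 Male Swiss Webster mice (18−20 g, 4−5 weeks) were infected i.p. with 10⁴ Y-strain bloodstream trypomastigotes from a donor mouse. Only mice with detectable parasitemia were treated, in groups of six. Oral gavage was given on days 6–10 post-infection, b.i.d. or q.d. as listed, in 10% Tween 80 vehicle, freshly prepared. Infected vehicle controls were included. Mortality was checked daily to 34 dpi as cumulative percentage.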

Series [3] in a line: Toxicity in Swiss webster mouse infected with Trypanosoma cruzi Y trypomastigotes assessed as animal survival at 100 mg/kg, po qd for 5 days treatment started at 6 days post-infection and measured at 34 days post-infection. The class given is organism-based. The note with it: in vivo, time 29 day. The method, boiled down: as §1
Series [4] concerns Trypanosoma cruzi. Kind of series: Antitrypanosomal activity against nifurtimox-sensitive Trypanosoma cruzi Tulahuen CL2 infected in Swiss mouse peritoneal macrophages assessed as inhibition of parasite growth measured after 7 days by spectrophotometric analysis. The settings on record: Tulahuen CL2, Peritoneal macrophage, 168 h. In kind it is functional, organism-based.

For orientation: IC50 means the point on the concentration scale where inhibition reaches its midpoint. As for `O=C(Cn1ccnc1[N+](=O)[O-])NCc1ccccc1` [BENZNIDAZOLE], the result in series [1] was Active. Also, the Activity result in series [2] is reported as “Non-Toxic”. The survival at 696 h in series [3] amounted to 100%. Also, the IC50 in series [4] is 1960 nM.
